{"data": "Assay results pooled from the literature", "target": "Serine/threonine-protein kinase 25 (STK25, Homo sapiens, UniProt O00506)", "note": "Each line is one published result; the experiments were not run side by side."}
{"Structure (SMILES)": "CO[C@@H](C)c1c(Nc2ccc([C@H](N(C)C(=O)C3CCS(=O)(=O)CC3)C(F)(F)F)cc2)cnc2cc(Cl)nn12", "assay": "cell-free assay, competition with immobilised ligand", "setting": "1 µM", "measurement": "remaining binding", "result": "87%"}
{"Structure (SMILES)": "CCN(CC)CCNC(=O)c1c(C)[nH]c(/C=C2\\C(=O)Nc3ccc(F)cc32)c1C", "assay": "cell-free assay", "setting": "0.5 µM", "measurement": "remaining signal", "result": "76.1%"}
{"Structure (SMILES)": "CNC(=O)c1ccc(Nc2ncc(C(F)(F)F)c(NCc3nccnc3N(C)S(C)(=O)=O)n2)cc1", "assay": "cell-free assay, competition with immobilised ligand", "setting": "0.1 µM", "measurement": "remaining binding", "result": "85%"}
{"Structure (SMILES)": "O=C(Nc1cnn(-c2csc(C(=O)NC3COC3)c2)c1)Nc1c(F)cccc1Cl", "assay": "enzyme activity, inhibitor", "setting": "5 µM", "measurement": "remaining activity", "result": "96.1%"}
{"Structure (SMILES)": "CCN1CCC2(CC1)NC(=O)c1c(c3ccc(Cl)c(Cl)c3n1C)C2C#N (racemic)", "assay": "thermal stability, DSF", "setting": "10 µM", "measurement": "ΔTm", "result": "-0.2 °C"}
{"Structure (SMILES)": "COc1cccc2c(NCc3ccccc3)nc(-n3c(N)nc4ccccc43)nc12", "assay": "target engagement in cells, inhibitor, chemoproteomics", "setting": "20 mM", "measurement": "inhibition", "result": "3.5%"}
{"Structure (SMILES)": "Cn1c2c(c3ccc(Cl)c(Cl)c31)C(C#N)C(C)(C)NC2=O (centres unmarked)", "assay": "thermal stability, DSF", "setting": "10 µM", "measurement": "ΔTm", "result": "1.2 °C"}
{"Structure (SMILES)": "CC(=O)c1c(NS(C)(=O)=O)c2cc(-c3ccc(Cl)cc3)c(-c3ccc(Cl)cc3Cl)nc2n(C)c1=O", "assay": "cell-free assay, competition with immobilised ligand", "setting": "1 µM", "measurement": "remaining binding", "result": "100%"}
{"Structure (SMILES)": "COc1cc2ncnc(Nc3ccc(F)c(Cl)c3)c2cc1OCCCN1CCOCC1", "assay": "cell-free assay", "setting": "0.5 µM", "measurement": "remaining signal", "result": "97.4%"}
{"Structure (SMILES)": "COc1cc(-c2cc(-c3ccc(N4CCNCC4)cc3)cnc2C)cc(OC)c1OC", "assay": "enzyme activity, inhibitor", "setting": "0.1 µM", "measurement": "inhibition", "result": "1%"}
{"Structure (SMILES)": "COc1cc(-c2cn(C3CCc4ccccc4N(CC(F)(F)F)C3=O)nn2)ccc1-n1ccc(C)n1 (centres unmarked)", "assay": "cell-free assay, competition with immobilised ligand", "setting": "1 µM", "measurement": "remaining binding", "result": "100%"}
{"Structure (SMILES)": "COc1cc2ncnc(Nc3ccc(Oc4ccccc4)cc3C)c2cc1OC", "assay": "enzyme activity, inhibitor", "setting": "1 µM", "measurement": "inhibition", "result": "-2%"}
{"Structure (SMILES)": "O=C(NCc1ncc(C(F)(F)F)cc1Cl)c1ccc2c(c1)C1(CCS(=O)(=O)CC1)[C@H](C1CC1)N2S(=O)(=O)c1ccc(F)cc1", "assay": "cell-free assay, competition with immobilised ligand", "setting": "1 µM", "measurement": "remaining binding", "result": "100%"}
{"Structure (SMILES)": "CC(C)(C)c1nc(-c2cccc(NS(=O)(=O)c3c(F)cccc3F)c2F)c(-c2ccnc(N)n2)s1", "assay": "enzyme activity, inhibitor, radiometric", "setting": "1 µM", "measurement": "remaining activity", "result": "51%"}
{"Structure (SMILES)": "C#Cc1cccc(Nc2ncnc3cc(OCCOC)c(OCCOC)cc23)c1", "assay": "cell-free assay", "setting": "0.5 µM", "measurement": "remaining signal", "result": "99.4%"}
{"Structure (SMILES)": "COc1cc(Cl)c(C(=O)N[C@@H](CN[C@H]2CC[C@@H](N)CC2)Cc2ccc(C#N)cc2)cc1-c1ccc(CN[C@H](C)c2ccc(C)cc2)o1", "assay": "enzyme activity, inhibitor", "setting": "1 µM", "measurement": "remaining activity", "result": "104%"}
{"Structure (SMILES)": "CC1(C)NC(=O)c2[nH]c3c(Cl)c(Cl)ccc3c2C1C#N (centres unmarked)", "assay": "thermal stability, DSF", "setting": "10 µM", "measurement": "ΔTm", "result": "1.6 °C"}
{"Structure (SMILES)": "CN(C)c1ncc(F)c(-c2cnn3ncccc23)n1", "assay": "binding", "setting": "1 µM", "measurement": "remaining binding", "result": "100%"}
{"Structure (SMILES)": "Cc1cnc(NC2CCOCC2)nc1-n1cnc(C(=O)NC(CN)c2cc(F)cc(Cl)c2)c1 (centres unmarked)", "assay": "enzyme activity, inhibitor, radiometric", "setting": "1 µM", "measurement": "remaining activity", "result": "71%"}
{"Structure (SMILES)": "C[C@H](c1cccc(C#N)c1)n1cc(Cl)cc(C(N)=O)c1=N", "assay": "cell-free assay, competition with immobilised ligand", "setting": "1 µM", "measurement": "remaining binding", "result": "100%"}
{"Structure (SMILES)": "CCOc1cc(-c2nncn2C)ccc1Nc1ncc2cc(C)nc(NCC(C)(C)C)c2n1", "assay": "enzyme activity, inhibitor, FRET", "setting": "1 µM", "measurement": "inhibition", "result": "< 15%"}
{"Structure (SMILES)": "Cc1cc(C)c(-n2ccn3nc(-c4cccnc4)cc23)cc1NC(=O)c1cc(C#N)cc(S(F)(F)(F)(F)F)c1", "assay": "cell-free assay, competition with immobilised ligand", "setting": "0.1 µM", "measurement": "remaining binding", "result": "79.1%"}
{"Structure (SMILES)": "CCCS(=O)(=O)Nc1ccc(F)c(C(=O)c2c[nH]c3ncc(-c4ccc(Cl)cc4)cc23)c1F", "assay": "enzyme activity, inhibitor", "setting": "1 µM", "measurement": "inhibition", "result": "< 10%"}
{"Structure (SMILES)": "COc1ccc2c(O[C@@H]3C[C@H]4C(=O)N[C@]5(C(=O)O)CC5/C=C\\CCCCC[C@H](NC(=O)OC5CCCC5)C(=O)N4C3)cc(-c3csc(NC(=O)C(C)C)n3)nc2c1C (some centres unmarked)", "assay": "cell-free assay, competition with immobilised ligand", "setting": "1 µM", "measurement": "remaining binding", "result": "100%"}
{"Structure (SMILES)": "Cc1ccc(Nc2nccc(N(C)c3ccc4c(C)n(C)nc4c3)n2)cc1S(N)(=O)=O", "assay": "enzyme activity, inhibitor", "setting": "0.5 µM", "measurement": "remaining activity", "result": "97.3%"}
{"Structure (SMILES)": "Cc1cc(NC(=O)c2cccc3cc(-c4cccc5[nH]nc(N)c45)ccc23)ccc1F", "assay": "enzyme activity, inhibitor", "setting": "0.1 µM", "measurement": "activity vs control", "result": "92%"}
